The values that follow come from PubChem BioAssay AID720543 (The Scripps Research Institute Molecular Screening Center, 2013).

Among all 370,000 compounds or so, about 2,000 (0.54%) were called active.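 How the source made its calls: active means inhibition exceeding the mean over every tested compound plus 3 SD (cut at about 30% in these data); inactive means the rest.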 Only a selection was taken, and actives are over-represented in it overall.

Sequence of (Lyso)-N-acylphosphatidylethanolamine lipase (Mus musculus) (Q8VD66 whole entry, looked up): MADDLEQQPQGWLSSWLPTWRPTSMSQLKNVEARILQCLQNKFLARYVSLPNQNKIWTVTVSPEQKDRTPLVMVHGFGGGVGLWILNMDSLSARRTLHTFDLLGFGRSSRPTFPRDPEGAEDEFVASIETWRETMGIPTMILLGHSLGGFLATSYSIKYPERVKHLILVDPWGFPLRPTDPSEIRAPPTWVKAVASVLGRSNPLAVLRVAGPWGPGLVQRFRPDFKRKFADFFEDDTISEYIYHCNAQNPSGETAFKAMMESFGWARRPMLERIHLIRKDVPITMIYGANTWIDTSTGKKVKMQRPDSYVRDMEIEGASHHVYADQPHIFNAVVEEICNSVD

In the experiment the target is (Lyso)-N-acylphosphatidylethanolamine lipase (Mus musculus) (UniProt Q8VD66). Put plainly: mouse ABHD4 hydrolase activity blockers – biochemical, fluorescence polarization, primary screen (AID 720543).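 Further: 0% = plate median of compound wells and 100% = S159A mutant with DMSO.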 Conditions: purified mABHD4, FP-Rh probe fluorescence polarization; at 8.92 µM; hits give high values. Summed up:
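Assay system: Wild-type mouse ABHD4 protein | Medium: HEPES pH 7.0 buffer, 150 mM NaCl, 0.01% Pluronic F-127 | Incubation: Enzyme–compound pre-incubation 45 min, then probe 60 min, both 25 °C | Technique: Fluorescence polarization with parallel and perpendicular emission, 525/598 nm | Evaluation: % inhibition of FP-Rh probe binding versus controls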
Take `CCC(CO)Oc1cc(NC(=O)c2cccc(F)c2)c2ncn(C(C)C)c2c1` (stereo unspecified): the inhibition – broadly, the drop in the measured response relative to a control, in per cent – is 44.4% (active).
In the case of `COc1cc(/C=C2/C(=O)NN(c3cccc(Cl)c3)C2=O)cc(Br)c1O`, the inhibition is 38.5% (active).
Turning to `CC1(C)OC(=O)C(=CNC(CO)C(=O)O)C(=O)O1` (stereo unspecified), the inhibition is 5.15% (inactive).
`Cc1cccc(-n2cnc(C(=O)NNC(=S)Nc3ccccc3)c2)n1`: the inhibition was 43.3% (active).
Regarding `CN(C)CCCN(Cc1cc2cc3c(cc2[nH]c1=O)OCCO3)C(=O)NC1CCCCC1`, the inhibition was 1.3% (inactive).
In the case of `CN(C(=O)COc1ncnc2c1cnn2-c1ccccc1)C1CCCCC1`, the inhibition is -16.6% (inactive).
For `CCOC(=O)[C@]12CCCC3=C1N(CCC3)C(=O)[C@@H](CC(=O)NCc1cccs1)C2`, the inhibition was -5.06% (inactive).
For `Cc1ccc(CN2CCCCC(NC(=O)C3CCCCC3)C2=O)cc1` (stereo unspecified), the inhibition was -4.62% (inactive).
In the case of `CC(CNc1ccc([N+](=O)[O-])c2cccnc12)Nc1c([N+](=O)[O-])cc(C(F)(F)F)cc1[N+](=O)[O-]` (stereo unspecified), the inhibition is 3.66% (inactive).
On to `CCOC(=O)[C@H]1Nc2ccc(Cl)cc2[C@@H]2[C@H]1C1CC(c3ccccc31)N2C(=O)OCc1ccccc1` (stereo partly specified), for which the inhibition is 46.2% (active).
As for `Oc1c(Cl)cc(Cl)c(Cl)c1Cc1c(O)c(Cl)cc(Cl)c1Cl`, the inhibition was -117% (inactive).
In the case of `C#CCN([C@H](C(=O)OC)C(C)CC)S(=O)(=O)c1ccccc1Br` (stereo partly specified), the inhibition is -0.06% (inactive).
With `COc1ccc(C#CCNCc2ccc(OC)cc2OC)cc1`, the inhibition was -4.3% (inactive).
Regarding `COc1ccc(-c2ccccc2C2Cc3nnccc3CN2C(=O)Nc2ccccc2)cc1` (stereo unspecified), the inhibition is -13% (inactive).
Take `CCOC(=O)[C@]12CCCC=C1N(Cc1ccc(OC)cc1)C(=O)[C@@H]2CC(=O)N1CCOCC1`: the inhibition is 5.88% (inactive).
As to `Cc1cc(=O)[nH]c(SCC(=O)Nc2ccc(F)cc2F)n1`, the inhibition is 2.2% (inactive).
As to `CN1C[C@]2(C=C3CCCCC3n3c(=O)n(-c4ccccc4)c(=O)n32)N=C1NC(=O)c1ccccc1` (stereo partly specified), the inhibition was 0.57% (inactive).
In the case of `COC(=O)[C@]12C[C@H](CC(=O)NCCCCc3ccccc3)C(=O)N(Cc3ccc4c(c3)OCO4)C1=C[C@H](C(C)(C)C)O[C@@H]2C`, the inhibition was 0.01% (inactive).
Take `Cc1c(CC(=O)N2CCN(C(=O)C3COc4ccccc4O3)CC2)c(=O)oc2c(O)c(O)ccc12` (stereo unspecified): the inhibition is 31.1% (active).
Regarding `COC(=O)[C@]12C[C@H](CC(=O)NCc3ccccc3)C(=O)N(Cc3ccccc3)C1=C[C@H](COCc1ccccc1)O[C@@H]2C`, the inhibition was -5.73% (inactive).
For the compound `Cc1nc2sccn2c(=O)c1S(=O)(=O)NCCc1ccccc1`, the inhibition was 0.82% (inactive).
As for `CC(C)NC(=O)/C(C#N)=C\c1ccc(N(C)C)c(Br)c1`, the inhibition is 3.76% (inactive).
Regarding `CCCc1ccc(C(O)c2ncc(-c3cccc(OC)c3)[nH]2)cc1` (stereo unspecified), the inhibition was -9.64% (inactive).
With `CC(Oc1ccc(Cl)cc1)c1ccnn1S(C)(=O)=O` (stereo unspecified), the inhibition was 1.1% (inactive).
In the case of `O=c1cnnc(Nc2ccccc2)[nH]1`, the inhibition is 4.6% (inactive).
As to `COCc1cc(N2CCN(C(=O)OC(C)(C)C)C[C@@H]2C)ccc1N1CCN(Cc2ccccc2)[C@H](C)C1`, the inhibition was -12.1% (inactive).
For `COC(=O)[C@]12C[C@H](CC(=O)NCC34CC5CC(CC(C5)C3)C4)C(=O)N(Cc3ccc(Cl)cc3Cl)C1=C[C@H](COCc1ccccc1)O[C@@H]2C`, the inhibition was 2.69% (inactive).
Consider `CC1(C)OC(=O)C2=C(C[C@@H](C3CC3)O[C@H]2CCc2cccc(Cl)c2)O1`, for which the inhibition was -7.3% (inactive).
`CCCNC(=O)Nc1ccc2c(c1)C(=O)N(C)[C@H]1CC[C@H](CC(=O)NCC3CCCCC3)O[C@@H]1CO2`: the inhibition was 12.2% (inactive).
As for `Cc1ccc(NS(=O)(=O)c2ccc(N/N=C/c3ccccc3OCC(=O)O)c([N+](=O)[O-])c2)c(C)c1`, the inhibition is 52.1% (active).
Regarding `CCC(=O)Nc1ccc2c(c1)C(=O)N(C)[C@@H]1CC[C@@H](CC(=O)NCCc3ccccc3)O[C@H]1CO2`, the inhibition is -0.19% (inactive).
As to `CCCN1C(=O)c2[nH]nc(-c3ccccc3)c2C1c1ccccc1` (stereo unspecified), the inhibition is -7.15% (inactive).
Next, `Cc1cc(C)n2ncc(C(=O)Nc3ccc4c(c3)OCCO4)c2n1`: 1.04% (inactive).
In the case of `OCCNCCOc1ccc(Cl)c(Cl)c1`, the inhibition was 3.5% (inactive).
Next, `CCOC(=O)C1(S(=O)(=O)c2ccc(Cl)cc2)CCN(Cc2ccccc2)CC1`: -3.97% (inactive).
The value for `O=C1C(=O)N(Cc2ccc(-c3ccsc3)cc2)c2ccc(OC(F)(F)F)cc21` was 1.83% (inactive); that for `CC1CCN(c2ccc(S(=O)(=O)Nc3cc(C(=O)O)cc(C(=O)O)c3)cc2[N+](=O)[O-])CC1` was -0.48% (inactive).
Take `CCOC(=O)C1CCN(C(=O)c2oc3ccc(S(=O)(=O)N4CCCCCC4)cc3c2C)CC1`: the inhibition is 6.37% (inactive).
Turning to `CC(C)c1ccc(NC(=S)NNc2ccc(Cl)c(C(=O)O)c2)cc1`, the inhibition was 37.3% (active).
In the case of `CCOc1ccc2sc(NS(=O)(=O)c3ccc(N)cc3)nc2c1`, the inhibition was 16.3% (inactive).
Next, `COC(=O)c1ccccc1-n1cc(COC(=O)NCCc2ccccc2)nn1`: 4.86% (inactive); `O=C(CSc1nnc(-c2ccccn2)n1-c1ccc(Cl)cc1)Nc1ccccc1-c1ccccc1`: -9.15% (inactive); `CCN1C(=O)/C(=C\N2CCOCC2)SC1=S`: 9.79% (inactive).
In the case of `NC(=O)COc1ccc(/C=N/NC(=O)C2CCCN2S(=O)(=O)c2ccc(Cl)cc2)cc1` (stereo unspecified), the inhibition was -2.8% (inactive).
Regarding `CCOc1ccccc1NS(=O)(=O)c1c[nH]c(C(=O)OC)c1`, the inhibition was -5.46% (inactive).
Next, `COCCNC(=S)c1ccc(OC)cc1`: 4.41% (inactive).
Next, `C=CCN1C(=O)[C@@H](CC(=O)NCCCOCCCC)[C@]2(C(=O)OCC)CCCCC/C=C/12`: -1.53% (inactive); `CC(=O)Nc1nc2ncccn2c1-c1ccc(C(F)(F)F)cc1`: 5.78% (inactive).
Consider `CS(=O)(=O)N1CCCC(C(=O)Nc2ccccc2C(F)(F)F)C1` (stereo unspecified), for which the inhibition was -11.1% (inactive).
Turning to `O=C(O)c1ccc2c(c1)C(=O)N(c1ccc(/C=C/C(=O)c3ccccc3)cc1)C2=O`, the inhibition was 39.1% (active).
For `O=C(CN(Cc1ccc(Br)cc1)S(=O)(=O)c1ccccc1)NCc1ccncc1`, the inhibition was -0.4% (inactive).
In the case of `COc1ccc(S(=O)(=O)NC(C)c2ccccc2)cc1C(=O)N1CCCCC1` (stereo unspecified), the inhibition was 3.07% (inactive).
For the compound `CC1CCN(c2ccc(C(=O)O)cc2NS(=O)(=O)c2ccc(Br)s2)CC1`, the inhibition was 40.3% (active).
Next, `O=C(C(=O)N1CCC(CNC(=O)c2cccnc2Cl)CC1)c1cccs1`: 2.01% (inactive).
As to `CCOc1c(Br)cc(/C=C2\C(=O)N(CCC#N)N=C2C)cc1OC`, the inhibition is -10.7% (inactive).
Regarding `CO[C@@H]1CN(C)C(=O)c2cc(NC(=O)C3CC3)ccc2OC[C@H](C)N(C(=O)CN2CCOCC2)C[C@@H]1C`, the inhibition was -0.34% (inactive).
On to `CN(C)c1ccc(NC(=O)NC2CCCCN(Cc3ccc(Cl)cc3)C2=O)cc1` (stereo unspecified), for which the inhibition is 14% (inactive).
Regarding `C/C(=N\NC(=O)c1ccc(C)cc1)C1C(=O)c2ccccc2C1=O`, the inhibition was 32.6% (active).
Turning to `CCN(CC(=O)NCc1cccs1)C(=O)c1cccc(S(=O)(=O)Nc2ccccc2OC)c1`, the inhibition is -5.42% (inactive).
Consider `Cc1cc(C)cc(NC(=O)N2CCC(N(C)CCC(C)C)CC2)c1`, for which the inhibition was -1.26% (inactive).
Next, `Cc1ccc(NC2CCCN(C(=O)CCC3(C)CC3)C2)cc1C` (stereo unspecified): 8.21% (inactive); `COC(=O)C1CN(CC(C)C)CCS(=O)(=O)N1Cc1ccc(C)cc1` (stereo unspecified): 2.37% (inactive).
`COc1ccc(C(CC(=O)c2ccccc2)S(=O)(=O)c2ccccc2)cc1` (stereo unspecified): the inhibition is -2.98% (inactive).
`Cc1coc2c(O)cc3c(c12)OC1(N2CCCCC2)C(=O)NCCCC31` (stereo unspecified): the inhibition is 35.3% (active).
In the case of `O=C(COC(=O)c1ncc(Cl)c(Cl)c1Cl)NC1CCS(=O)(=O)C1` (stereo unspecified), the inhibition is 2.44% (inactive).
Turning to `Cc1cccc(N2CCN(c3ccc(NC(=O)/C=C\C(=O)O)cc3)CC2)c1`, the inhibition was 38.7% (active).
For `COCCCNC(=O)C[C@H]1C[C@@]2(C(=O)OC)C(=C[C@H](C(C)(C)C)O[C@@H]2C)N(Cc2ccc3c(c2)OCO3)C1=O`, the inhibition was 1.21% (inactive).
Regarding `COc1ccccc1C1=Nc2cccc3cccc(c23)N1`, the inhibition is 56.6% (active).
As to `Cc1ccc(-c2nc(C3CCCN(S(=O)(=O)c4ccc(Br)s4)C3)no2)cc1` (stereo unspecified), the inhibition was 7.38% (inactive).
With `CC1CCCCN1C(=O)Cn1c(=O)oc2cc(S(=O)(=O)N3CCCCC3)ccc21` (stereo unspecified), the inhibition was 8.03% (inactive).
For the compound `COC(=O)C1=C(C(=O)OC)C2C=C(C(C)C)C1C(=O)C2(C)O` (stereo unspecified), the inhibition is -1.36% (inactive).
Regarding `CC/C(=C(/c1ccccc1)c1ccc(OCC[N+](C)(C)C)cc1)c1ccccc1`, the inhibition was 30% (active).
On to `Cc1nc2cc(C(F)(F)F)ccc2n1CCNc1nc(-c2cc(Cl)c(N)c(Cl)c2)cs1`, for which the inhibition was 5.15% (inactive).
As for `Cc1oc2cc(Br)c(O)c(Br)c2c1C(=O)c1ccccc1`, the inhibition is 44.9% (active).
Next, `Cc1cccc(-n2cnc(C(=O)Nc3cccnc3)c2)n1`: -2.09% (inactive); `CCOC(=O)[C@]12CCC=C1N(Cc1ccccc1)C(=O)[C@H](CC(=O)N1CCCC1)C2`: -6.55% (inactive).
With `CCOc1ccc(Br)cc1CSC(=N)N`, the inhibition is 4.65% (inactive).
`CC1CCCCC1NC(=O)CSc1nnc(-c2ccncc2)n1CCCN(C)C` (stereo unspecified): the inhibition is 18.4% (inactive).
The value for `CC(C)COC(=O)n1c(=O)oc2ccc(S(=O)(=O)N3CCCCC3)cc21` was 42.3% (active); that for `CC(=O)Nc1ccc(NC(=O)c2ccc3c(c2)C(=O)N(c2ccccc2C)C3=O)cc1` was -1.82% (inactive).
Next, `O=C(Nc1ccccc1[N+](=O)[O-])C1C(c2ccccc2)=C1c1ccccc1`: -0.35% (inactive); `Clc1ccc(C2=CSC3=Nc4cccc5cccc(c45)N23)cc1`: 38.4% (active).
On to `NC(=O)CCC(NS(=O)(=O)c1ccc(Cl)cc1)C(=O)NCc1ccccc1Cl` (stereo unspecified), for which the inhibition is 1.64% (inactive).
For `Cc1ccc(S(=O)(=O)N2CCOCC2)cc1NC(=O)c1ccncc1`, the inhibition was -3.76% (inactive).
As for `C=CCN1C(C(=O)OC)CN(Cc2cn(Cc3ccccc3)nn2)CCS1(=O)=O` (stereo unspecified), the inhibition is -0.95% (inactive).
On to `C#CCCN([C@H](C(=O)OC)C(C)C)S(=O)(=O)c1ccc(F)cc1Br`, for which the inhibition is -7.15% (inactive).
